Assays:
Alpha-galactosidase = Alpha-galactosidase (Coffea arabica, UniProt Q42656); assay: Inhibition of coffee beans alpha-galactosidase using p-nitrophenyl glycopyranoside preincubated for 5 mins followed by substrate addition measured after 20 mins by visible absorption spectroscopic method
In short: (§1)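 IC50 determined only for compounds giving ≥80% inhibition at 1 mM, read from plots of % inhibition versus inhibitor concentration. p-Nitrophenyl glycopyranoside substrate (10 mM solution) at the enzyme's optimal pH, with 0.01–0.5 units/mL enzyme. 5 min rt preincubation with enzyme, then 20 min at 37 °C. Borate stop (pH 9.8), absorbance at 405 nm. Duplicates averaged.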

[1] = Inhibition of bovine liver beta-glucosidase using p-nitrophenyl glycopyranoside preincubated for 5 mins followed by substrate addition measured after 20 mins by visible absorption spectroscopic method; parameters: species or system Bos taurus; in short: as §1
[2] = Selectivity ratio of IC50 for human lysosomal alpha-galactosidase A to IC50 for coffee beans alpha-galactosidase
Alpha-galactosidase A = target: T1, Alpha-galactosidase A (Homo sapiens, UniProt P06280); assay: Inhibition of human lysosomal alpha-galactosidase A using 4-methylumbelliferyl-alpha-D-galactopyranoside as substrate preincubated for 45 mins followed by substrate addition measured after 30 mins by fluorescence spectroscopic method
T1 sequence (P06280 whole entry): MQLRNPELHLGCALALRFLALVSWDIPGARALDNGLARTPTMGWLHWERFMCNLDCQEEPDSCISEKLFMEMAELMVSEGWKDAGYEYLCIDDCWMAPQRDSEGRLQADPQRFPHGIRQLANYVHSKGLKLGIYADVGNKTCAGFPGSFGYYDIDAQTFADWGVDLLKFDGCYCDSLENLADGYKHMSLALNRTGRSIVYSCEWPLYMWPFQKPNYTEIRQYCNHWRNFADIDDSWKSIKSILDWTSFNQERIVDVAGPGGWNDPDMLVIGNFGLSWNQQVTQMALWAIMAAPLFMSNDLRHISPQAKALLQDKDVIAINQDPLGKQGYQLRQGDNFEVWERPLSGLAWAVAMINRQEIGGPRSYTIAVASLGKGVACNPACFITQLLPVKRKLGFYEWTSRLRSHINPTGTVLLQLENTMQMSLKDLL
In short: (§2)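 Enzyme in 100 mM McIlvaine buffer pH 5.2 with 0.25% sodium taurocholate and 0.1% Triton X-100, with inhibitor. Preincubated at 0 °C for 45 min, then started with 3 mM 4-methylumbelliferyl glycoside substrate solution and incubated 30 min at 37 °C. Stopped with 400 mM glycine-NaOH pH 10.6. 4-Methylumbelliferone fluorescence read at ex 362/em 450 nm.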

[3] = target: Alpha-galactosidase (Coffea arabica) (UniProt Q42656); assay: Inhibition of coffee beans alpha-galactosidase at 50 uM using p-nitrophenyl glycopyranoside preincubated for 5 mins followed by substrate addition measured after 20 mins by visible absorption spectroscopic method relative to control
In short: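 Crude triazoles from in situ CuAAC (ascorbate/CuSO4, 24 h rt, water-diluted) were screened at 50 μM per well, assuming full conversion. Enzyme was coffee bean α-galactosidase at pH 6, 37 °C, with p-nitrophenyl glycoside substrate and 405 nm read-out. Blanks of CuSO4, ascorbate and each alkyne were run.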

[4] = Inhibition of almond beta-glucosidase using p-nitrophenyl glycopyranoside preincubated for 5 mins followed by substrate addition measured after 20 mins by visible absorption spectroscopic method; parameters: species or system Prunus dulcis; in short: as §1
Bos taurus = organism: Bos taurus; assay: Inhibition of bovine liver beta-glucosidase at 1 mM using p-nitrophenyl glycopyranoside preincubated for 5 mins followed by substrate addition measured after 20 mins by visible absorption spectroscopic method relative to control
In short: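 Test compound at 1 mM in well. Mix: 0.01–0.5 units/mL enzyme plus 10 mM p-nitrophenyl glycopyranoside (aqueous solution), buffered to the enzyme's optimal pH. Enzyme and inhibitor preincubated 5 min at rt. Substrate then added and incubated 20 min at 37 °C. Stopped with sodium borate (pH 9.8). p-Nitrophenolate read at 405 nm. Duplicates averaged.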

[5] = target: T2, Alpha-galactosidase A (Homo sapiens) (UniProt P06280); assay: Inhibition of human lysosomal alpha-galactosidase A at 1 mM using 4-methylumbelliferyl-alpha-D-galactopyranoside as substrate preincubated for 45 mins followed by substrate addition measured after 30 mins by fluorescence spectroscopic method relative to control; in short: as §2
T2 sequence (whole entry): T1 sequence (P06280 whole entry)

Alpha-galactosidase (Coffea arabica), sequence (Q42656 16-378 limits assumed): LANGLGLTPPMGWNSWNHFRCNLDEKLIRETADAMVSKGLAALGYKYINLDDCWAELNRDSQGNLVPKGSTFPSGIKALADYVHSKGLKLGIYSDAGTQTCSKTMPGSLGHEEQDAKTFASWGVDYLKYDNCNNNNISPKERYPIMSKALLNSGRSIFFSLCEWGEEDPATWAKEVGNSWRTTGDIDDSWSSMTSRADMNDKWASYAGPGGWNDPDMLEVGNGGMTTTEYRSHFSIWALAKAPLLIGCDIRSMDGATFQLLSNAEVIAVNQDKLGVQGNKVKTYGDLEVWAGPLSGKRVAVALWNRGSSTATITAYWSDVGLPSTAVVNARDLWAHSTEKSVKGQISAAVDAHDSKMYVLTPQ
Alpha-galactosidase, sequence (Q42656 whole entry): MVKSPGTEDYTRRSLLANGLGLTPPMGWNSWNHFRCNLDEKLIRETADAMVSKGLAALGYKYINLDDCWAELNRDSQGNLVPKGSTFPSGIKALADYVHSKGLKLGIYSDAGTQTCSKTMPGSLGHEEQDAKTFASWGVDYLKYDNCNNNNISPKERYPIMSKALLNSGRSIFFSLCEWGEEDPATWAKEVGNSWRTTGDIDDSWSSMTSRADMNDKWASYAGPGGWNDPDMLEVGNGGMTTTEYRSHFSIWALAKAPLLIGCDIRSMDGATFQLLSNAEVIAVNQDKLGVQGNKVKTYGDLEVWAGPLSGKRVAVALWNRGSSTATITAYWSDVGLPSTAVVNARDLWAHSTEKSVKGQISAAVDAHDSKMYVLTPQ

Row | Structure (SMILES) | IC50 (Alpha-galactosidase) [µM] | IC50 [1] [µM] | Ratio IC50 [2] | IC50 (Alpha-galactosidase A) [µM] | inhibition [3] [%] | IC50 [4] [µM] | inhibition (Bos taurus) [%] | inhibition [5] [%]
1 | O[C@@H]1[C@H](O)CN[C@@H]1Cn1cc(-c2ccccc2)nn1 | 14 | 240 | 10 | 171 | 62 | – | – | –
2 | O[C@@H]1[C@H](O)CN[C@H]1Cn1cc(-c2ccccc2)nn1 | – | – | – | – | – | 8 | < 50 | < 50

Reference: ChEMBL document CHEMBL4190262, “Tuning of β-glucosidase and α-galactosidase inhibition by generation and in situ screening of a library of pyrrolidine-triazole hybrid molecules” (Eur J Med Chem, 2017)
